Screening results from PubChem BioAssay.
Shown are actives, neighbours in structure and some others; about 2.1% of the full set was active somewhere.
PKA-R1A act = activators of PKA-R1A complex; PKA-R1A dissociation, Cy5-IP20 fluorescence polarization; scaled: DMSO 0%, 113 µM cGMP 100%; activation, % at 11.4 µM; hit rate 0.083% among 340,000;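 active means percent activation above the mean of all tested compounds plus 3 SD, cut at about 19% in these data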;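 further: higher means more PKAc released from R1A so a rise in polarization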
SR-BI DiI inh = blocks mouse SR-BI lipid uptake from DiI-HDL. Q61009. ldlA[mSR-BI] CHO cells, DiI-HDL uptake fluorescence, 3 h. inhibition, % at 12.5 µM. hit rate 0.96% among 320,000;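 active means mean replicate inhibition of at least 70% and a set share of replicates each scoring 70 or more; inconclusive means meets just one of the two criteria; inactive means fails both criteria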;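 further: 0% = median of neutral control wells and 100% = median of positive control wells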
SR-BI DiI-HDL act = activators of SR-BI mediated HDL lipid uptake; activation, % at 12.5 µM; CHO ldlA[mSR-BI] cells, DiI-HDL uptake fluorescence, 3 h; 100 = double the neutral-control signal; AID 504775; hit rate 0.096% among 320,000;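 active means mean replicate activation of at least 60% and every replicate at or above 60%; inconclusive means mean or all-replicate condition met, but not both; inactive means mean below 60% and not all replicates reaching 60%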;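 further: 0% = median plate neutral-control signal and 100% = twice that signal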
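material = CHO ldlA[mSR-BI] cells | medium = Ham's F12 with 0.5% BSA, HEPES 25 mM, pH 7.4 | reagent = fluorescent DiI-HDL, 10 µg/mL final | compound dosing = single-point compound dose | incubation = 3 h, 37 °C | measured by = bottom-read fluorescence, 550/595 nm | measure = HDL uptake via cellular fluorescence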
dFosB act-1 = activators of mouse delta FosB homodimer | activation, % at 25 µM | purified delta FosB, TAMRA-CDK5 oligo fluorescence polarization; percent of positive-control signal above neutral wells | P13346 | hit rate 0.99% among 340,000;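 active means mean activation above about 17%, with every replicate also reaching it, limit read from the data, passing the limit was not always enough; inconclusive means only one of the two conditions met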
PKA-R2B act = PKA-R2B complex activation; P22694+P31323; AID 504700; hit rate 0.079% among 340,000; PKA-R2B holoenzyme dissociation, Cy5-IP20 fluorescence polarization; R2B truncated from residue 108, S112A mutant; 0% DMSO only, 100% 113 µM cGMP; activation, % at 11.4 µM;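 active means activation above a cutoff set at the mean over all compounds plus 3 SD, cut at about 18% in these data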;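 further: higher means more holoenzyme dissociation and a rise in polarization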
Target sequence (P31323 whole entry, looked up, other chains not shown, the tested form may be a part): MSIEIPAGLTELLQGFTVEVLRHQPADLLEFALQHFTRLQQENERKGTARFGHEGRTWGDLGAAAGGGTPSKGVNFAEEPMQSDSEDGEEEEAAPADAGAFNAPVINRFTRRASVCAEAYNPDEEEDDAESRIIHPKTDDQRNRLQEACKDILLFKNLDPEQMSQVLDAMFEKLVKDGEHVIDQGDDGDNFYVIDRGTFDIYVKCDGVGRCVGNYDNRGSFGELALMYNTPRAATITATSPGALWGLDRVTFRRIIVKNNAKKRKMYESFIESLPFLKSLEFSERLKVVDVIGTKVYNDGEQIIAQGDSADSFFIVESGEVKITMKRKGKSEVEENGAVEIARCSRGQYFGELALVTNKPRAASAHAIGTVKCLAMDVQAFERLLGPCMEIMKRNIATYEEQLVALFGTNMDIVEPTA
CDK5 p35 inh = blocks human CDK5/p35 kinase activity | Recombinant CDK5/p35, ADP-Glo luminescence, 60 min | AID 488839 | Q00535+Q15078 | hit rate 0.01% among 330,000 | inhibition, % at 10 µM;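 active means highest replicate inhibition of at least 50% and at least 75% of replicates reaching 50%; inconclusive means only one of the two criteria met; inactive means both criteria failed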;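 further: plate controls were DMSO neutral control for no effect and GW8510 at 10 µM for full effect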
dFosB act-2 = activators of mouse delta FosB homodimer DNA binding | shares compounds with dFosB act-1 | purified delta FosB, TAMRA-CDK5 oligo fluorescence polarization; normalised: neutral wells 0, positive control 100 | activation, % at 24.9 µM | 2,400 tested, under 10 active;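 active means highest replicate activation at or above 34% and every replicate reaching that threshold; inconclusive means meets only one of the two criteria; inactive means meets neither criterion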;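 further: higher polarization means more probe DNA bound by delta FosB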
Starred values were filed as active, the others as inactive; ? = inconclusive; / = no result given.

SMILES	PKA-R1A act	SR-BI DiI inh	SR-BI DiI-HDL act	dFosB act-1	PKA-R2B act	CDK5 p35 inh	dFosB act-2
CCOC(=O)c1c(C)n(CCO)c2ccc(O)cc12	-10	-27	27	-3	0	-1	/
CCn1c(=O)c(C(=O)Nc2ncccc2O)c(O)c2ccccc21	-3	-6	6	26*	2	0	-1
CN(C)c1nc(NCc2ccccc2)nc(N/N=C/c2ccc3c(c2)OCO3)n1	-10	-7	7	58*	-22	1	2
CC(C)OC(=O)C1OC1(C)c1ccccc1 (configuration not stated)	-3	-19	19	1	3	0	/
COc1ccc(CCNC(=O)c2ccc(CNS(=O)(=O)c3ccc(C(C)(C)C)cc3)cc2)cc1OC	2	65	-65	0	-13	1	/
CC1(C)CC2=C(CO1)C(=S)NC(c1ccccc1)N2CC1CCCO1 (configuration not stated)	4	-5	5	-2	7	-3	/
Cc1ccc(-n2c(SCC(=O)Nc3nccs3)nc3c(c2=O)SCC3)cc1	10	9	-9	38*	-4	-1	1
COc1cccc(N(C(=O)c2snc(C(N)=O)c2N)C(C(=O)NCc2ccccc2)c2ccc(O)cc2)c1 (configuration not stated)	-14	3	-3	-1	-10	-1	/
O=C(Cn1nc(C(=O)O)c2ccccc2c1=O)Nc1ccc(F)cc1F	-1	/	/	26*	1	-1	3
Cc1ccccc1N(C(=O)c1snc(C(N)=O)c1N)C(C(=O)NCc1ccccc1)c1ccc(O)cc1 (configuration not stated)	-4	/	/	41*	1	-4	5
CCn1cc(Cl)c(C(=O)Nc2ccccc2C(N)=O)n1	-10	-7	7	-14	-5	-1	/
COc1ccc(C(=O)Nc2ccc(Oc3ncnc4sc(-c5ccccc5)cc34)cc2)cc1OC	1	66	-66	-7	-4	-2	/
C#CCOCCOCCOCCNc1nc(N2CCN(C(=O)[C@H](CCC(=O)O)n3cc(C(N)CO)nn3)CC2)nc(N2CCN(C(=O)[C@H](Cc3cc4ccccc4[nH]3)n3cc(C(N)[C@H](C)CC)nn3)CC2)n1 (some centres not stated)	2	-15	15	1	-3	2	/
CC(=O)Nc1cccc(NC(=O)Cc2nc(-c3ccccc3)sc2-c2ccc(C)cc2)c1	0	60	-60	2	-12	0	/
Cc1cc(Br)cc(Br)c1OCC(=O)NNC(=O)CCC(=O)NCc1ccccc1	-7	-29	29	25*	-8	2	1
COc1ccc(C(=O)Nn2c(SCC(=O)N3CCC(C)CC3)nc3ccccc3c2=O)cc1	-3	-17	17	29*	8	-1	3
Cc1cccc(NC(=O)C2(c3ccccc3)CCOCC2)c1	-8	-7	7	4	1	0	/
COc1ccc(NC(=O)c2cc(-c3ccc4c(c3)OCO4)on2)cc1	-15	/	/	26*	-11	-1	-1
CCN(CC)CCNC(=O)c1ccc(NC(=O)/C=C/c2cc(OC)c(OC)c(OC)c2)cc1	1	22	-22	52*	-5	1	-1
CCN1C(=O)/C(=C2/C=CC=CN2C)SC1=S	11	/	/	-1	1	-2	/
Cc1ccc(C)c(NC(=O)CCC(=O)NNS(=O)(=O)c2ccc(Cl)cc2)c1	1	0	0	23*	10	-3	-1
CCCc1c(C(=O)N/N=C/c2ccc(OCc3ccccc3)cc2)nnn1-c1nonc1N	-13	/	/	/	-5	/	/
CC[C@]12c3[nH]c4cc(-c5ccco5)ccc4c3CCN1C(=O)[C@@H](CC(=O)NCCCN(C)C)C[C@@H]2C(=O)N1CCN(C(=O)c2ccco2)CC1	-1	-10	10	-1	1	4	/
COc1ccc(CNC(=O)c2ccc3c(=O)n(-c4ccccc4)c(=O)[nH]c3c2)cc1	3	20	-20	1	-5	-1	/
Cc1cc(=O)n2cn[nH]c2n1	0	-23	23	1	2	-1	/
SMILES	PKA-R1A act	SR-BI DiI inh	SR-BI DiI-HDL act	dFosB act-1	PKA-R2B act	CDK5 p35 inh	dFosB act-2
O=C(CCNC(=O)c1ccc(Cl)cc1)Nc1ccccc1N1CCCC1	-6	14	-14	-5	3	0	/
C#Cc1ccc([C@@H]2C=C(C(=O)N3CCOCC3)O[C@H](OCC)[C@H]2CCCO)cc1	-4	-22	22	-7	5	-1	/
Cc1ccc(C(=O)NC(=S)Nc2ccc3[nH]c(=O)[nH]c3c2)c(C)c1	1	3	-3	28*	1	-1	7
COc1cc2c(cc1OC)CN(c1ccc([N+](=O)[O-])cc1C#N)CC2	-3	64	-64	0	-4	0	/
COc1ccc(NC(=S)N(CCCN2CCC(C)CC2)Cc2cccs2)cc1Cl	1	-12	12	-7	-2	1	/
CCOc1ccccc1CNC(=O)Cn1nc(C)c2c(C)n(-c3ccc(C)cc3)nc2c1=O	-3	53	-53	53*	5	-1	1
Cc1ccc(S(=O)(=O)N2CCN(S(=O)(=O)c3c(C)n[nH]c3C)CC2)cc1C	-6	3	-3	32*	6	0	-1
S=c1nc(-c2ccc(Br)cc2)[nH]c2ccccc12	-9	/	/	45*	-15	1	-1
CCN1C(=C(C#N)C#N)C=Cc2cc(C)ccc21	-7	21	-21	0	-4	1	/
CCNc1nc(OC)nc(N(OC)S(=O)(=O)c2ccc(C)cc2)n1	-4	9	-9	-6	-7	-2	/
O=C(COC(=O)c1ccc2c(c1)C(=O)N(Cc1ccncc1)C2=O)Nc1cccc2ccccc12	0	-14	14	27*	-5	1	6
COc1cc(NS(=O)(=O)c2cc(NC(C)=O)ccc2OC)c(OC)cc1NC(=O)c1ccccc1	5	?	-71	-10	0	0	/
NC(=O)Cn1c(=O)n(C2CCCCC2)c(=O)c2c3c(sc21)CCCCC3	-2	-47	47	44*	-4	0	0
Cc1ccc(NC(=O)CC2=NC(=O)C(CC(=O)Nc3ccccc3F)S2)cc1 (configuration not stated)	-4	/	/	46*	1	-2	4
COc1ccc(NC(=O)c2cc(CN3C(=O)c4ccccc4C3=O)ccc2OC)cn1	0	54	-54	18*	-7	0	9
COc1cccc(/C=N/NC(=O)CN(C2=NS(=O)(=O)c3ccccc32)c2ccccc2)c1	-3	-16	16	22*	0	1	0
